Results on 28 molecules are retold here after ChEMBL document CHEMBL1275328, “Targeting the polyamine transport system with benzazepine- and azepine-polyamine conjugates” (J Med Chem, 2010).

The subject of one data set is CHO. Nature of the data set: Drug uptake in CHO cells expressing polyamine transport system after 24 hrs by HPLC. The format is ADME, cell-based, Cricetulus griseus. Conditions: chinese hamster. In short, it runs like this: (§1)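 Compound given at 0.1 to 100 μM for 24 h exposure; medium RPMI 1640/10% FCS with 2 mM aminoguanidine. CHO cells seeded at 2 × 10^5 cells/mL and dosed 24 h after seeding. L1210 cells seeded at 4 × 10^4 cells/mL and dosed at seeding. Cells washed thrice in cold 0.14 M NaCl, sonicated in 0.2 N HClO4. Extracts analysed by ion-pair C18 HPLC with post-column OPA/N-acetylcysteine fluorescence (ex 345, em 455 nm). Protein measured on pellet.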

Data set [1] is described as follows: Cytostatic toxicity against mouse L1210 cells expressing polyamine transport system assessed as cell viability at 100 uM after 48 hrs by trypan blue assay. The format is ADME, cell-based. In short, it runs like this: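 L1210 cells exposed 48 h to 100 μM compound, viability scored by Trypan blue exclusion.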
Data set [2] concerns L1210. Nature of the data set: Drug uptake in mouse L1210 cells expressing polyamine transport system in presence of ornithine decarboxylase inhibitor DFMO after 48 hrs by HPLC. Conditions: l1210, 48 h.
For data set [3], the system named is L1210. Nature of the data set: Ratio of spermidine Km to compound Ki for polyamine transport system in mouse L1210 cells. The format is cell-based. In short, it runs like this: (§2)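 2 × 10^6 L1210 cells in 0.6 mL HBSS/20 mM HEPES, 10 min uptake at 37 °C of 1 μM [14C]spermidine with increasing competitor concentrations. IC50 obtained by iterative sigmoidal curve fitting, Ki by Cheng-Prusoff. Spermidine Km from Lineweaver-Burke analysis of uptake at rising labelled substrate. Mean ± SD, three determinations.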

The nature of data set [4]: Cytostatic toxicity against mouse L1210 cells expressing polyamine transport system assessed as reduction in cell growth at 10 uM after 48 hrs by MTT assay. The format is ADME, cell-based. The method, boiled down:
(§3)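 L1210 cells seeded at 5 × 10^4 cells/mL in RPMI 1640 with 10% FCS and 2 mM aminoguanidine, 37 °C, 5% CO2. Compound added at seeding, 48 h exposure. Growth read as MTT formazan absorbance at 540 nm. Growth taken relative to untreated control cells. Means of three or more experiments.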

Data set [5] relates to L1210. Nature of the data set: Drug uptake in mouse L1210 cells expressing polyamine transport system after 24 hrs by HPLC. The format is ADME, cell-based. Conditions: l1210, 24 h. In short, it runs like this:
as §1

Data set [6] is described as follows: Inhibition of [14C]spermidine uptake at polyamine transport system in mouse L1210 cells after 10 mins. The format is cell-based. The method, boiled down:
as §2

Data set [7] relates to L1210. The experiment in a line: Cytostatic toxicity against mouse L1210 cells expressing polyamine transport system after 48 hrs by MTT assay. Conditions: l1210, 48 h. The format is ADME, cell-based. In short, it runs like this: as §3
The subject of data set [8] is L1210. The experiment in a line: Inhibition of reversion of DFMO-induced cytostatic effect against mouse L1210 cells expressing polyamine transport system at 20 uM pretreated with 1 uM spermine for 24 hrs after DFMO addition measured after 48 hrs by MTT assay. The format is functional, cell-based. The method, boiled down:
(§4)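 L1210 cells seeded in 5 mM DFMO. After 24 h, free putrescine, spermidine or spermine added with or without 20 μM test compound. Growth measured by MTT assay 48 h later.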

The test system of data set [9] is L1210. The experiment in a line: Inhibition of reversion of DFMO-induced cytostatic effect against mouse L1210 cells expressing polyamine transport system at 20 uM pretreated with 20 uM spermidine for 24 hrs after DFMO addition measured after 48 hrs by MTT assay. The format is functional, cell-based. The method, boiled down: as §4
(In general: Tetrazolium assays rely on reduction of a dye to a coloured formazan, in cell work by metabolically active cells.)

Data set [10] relates to L1210. Nature of the data set: Inhibition of reversion of DFMO-induced cytostatic effect against mouse L1210 cells expressing polyamine transport system at 20 uM pretreated with 100 uM putrescine for 24 hrs after DFMO addition measured after 48 hrs by MTT assay. The format is functional, cell-based. In short, it runs like this:
as §4

Data set [11] relates to L1210. The experiment in a line: Cytostatic toxicity against mouse L1210 cells expressing polyamine transport system assessed as effect on cell growth upto 20 uM after 48 hrs by MTT assay. The format is ADME, cell-based. Conditions: l1210, 48 h. In short, it runs like this: as §3
Data set [12] has as its system L1210. Nature of the data set: Ratio of drug uptake in mouse L1210 cells at 10 uM in presence of 5 mM ornithine decarboxylase inhibitor DFMO to drug uptake in mouse L1210 cells at 10 uM after 48 hrs by HPLC. Conditions: l1210, 48 h. The format is ADME, cell-based. In short, it runs like this: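 L1210 cells seeded at 4 × 10^4 cells/mL and given 10 μM conjugate at seeding, ±5 mM DFMO, medium containing 2 mM aminoguanidine. Harvest at 48 h, washed in cold 0.14 M NaCl, perchloric extract. Intracellular conjugate measured by ion-pair HPLC with OPA fluorescence. Ratio is DFMO/control accumulation. Mean ± SD of three determinations; Student's t test.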

Where a name gives a salt, the structure may show the parent alone. The source made the active and inactive calls. The rule behind the calls is not given here.

In the case of `Cl.NCCCCNCCCCNC1=NCCCCC1`, the values for the Drug uptake result in the data set with CHO, with L1210 [2] and in the data set on L1210 [5] were “Dose-dependent effect”, “Active” and “Dose-dependent effect”, respectively. Besides, the viability (as a rule, the share of living cells, or the viability signal relative to a control) at 48 h, 100 µM in data set [1] is greater than 95%. Further, the Ratio in the data set with L1210 [3] was 0.43. In [4], the inhibition (in general, the relative decrease from the control value, in per cent) at 48 h, 10 µM was 65%. Moreover, the Ki (in general, the dissociation constant of the complex between target and ligand, obtained from inhibition or displacement) in [6] was found to be 5.47 µM.

With `Cl.NCCCCCNCCCNC1=NCCCCC1`, the values for the Drug uptake result in the data set on CHO, in the data set with L1210 [2] and in the data set on L1210 [5] were “Dose-dependent effect”, “Active” and “Dose-dependent effect”, respectively. Further, the Ratio in the data set with L1210 [3] came out at 0.051. Besides, the affinity in [6], expressed as Ki, was 45.9 µM.

In the case of `NCCCNC[C@@H](O)[C@@H](O)CNCCCN`, the Ratio in the data set with L1210 [3] amounted to 0.45. For the same molecule, the affinity in [6], expressed as Ki, was 5.27 µM.

Consider `NCCCCNCCCCN` [HOMOSPERMIDINE], for which the Ratio in the data set with L1210 [3] turned out to be 1.03. Moreover, in data set [6], the affinity corresponds to a Ki of 2.3 µM.

With `COc1ccc2c(c1)CCCC(NCCCNCCCCNCCCN)=N2.Cl`, the Ratio in the data set on L1210 [3] amounted to 10.3. The molecule also yielded a Ki in [6] of 0.23 µM. The Activity entry in the data set with L1210 [7] is listed as “Toxic”.

Regarding `Cl.NCCCNCCCNC1=NCCCCC1`, the Drug uptake result with CHO is “Dose-dependent effect”; in the data set with L1210 [2] it was “Active”; in the data set on L1210 [5], “Dose-dependent effect”. Besides, the Ratio with L1210 [3] is 0.015. Besides, the affinity in data set [6], expressed as Ki, was 161 µM.

Turning to `Cl.NCCCNCCCCNCCCNC1=Nc2ccccc2CCC1`, the Drug uptake entry is listed as “Dose-dependent effect” in the data set on CHO, “Active” in the data set with L1210 [2] and “Dose-dependent effect” in the data set on L1210 [5]. Also, the Ratio in the data set on L1210 [3] was found to be 15.8. In [6], the affinity corresponds to a Ki of 0.15 µM.

Regarding `NCCCCCNCCCN`, the Ratio with L1210 [3] came to 0.29. In data set [6], the Ki was found to be 8.03 µM.

Turning to `Cl.Cl.NCCCCNC1=NCCCCC1`, the values for the Drug uptake entry in the data set on CHO, with L1210 [2] and with L1210 [5] were “Dose-dependent effect”, “Active” and “Dose-dependent effect”, respectively. Besides, the Ratio with L1210 [3] turned out to be 0.003. In data set [6], this molecule had a Ki of 763 µM.

Regarding `Cl.Cl.NCCCCNC1=Nc2ccccc2CCC1`, the Drug uptake entry in the data set on CHO and in the data set on L1210 [5] was “Dose-dependent effect” throughout. Further, the Ratio in the data set with L1210 [3] was determined as 0.067. Also, the Ki in data set [6] was 35.1 µM.

For `Cl.NCCCNCCCCNCCCNC1=Nc2ccc([N+](=O)[O-])cc2CCC1`, the inhibition entry in the data set on L1210 [8], with L1210 [9] and in the data set with L1210 [10] was “Active” throughout. In addition, the Ratio in the data set with L1210 [3] was 19.8. This molecule also came in with a Ki in [6] of 0.12 µM. For the same molecule, the Activity result in the data set with L1210 [11] is “Non-toxic”.

In the case of `NCCCNCCCN` [NORSPERMIDINE TRIHYDROCHLORIDE], the Ratio in the data set on L1210 [3] stood at 0.46. This molecule also had a Ki in data set [6] of 5.12 µM.

With `NCCCCCCCCNC1=NCCCCC1`, the Ratio in the data set with L1210 [3] was 0.013. In data set [6], this molecule registered a Ki of 183 µM.

With `Cl.NCCCNCCCCNCCCNC1=Nc2ccc(N)cc2CCC1`, the Ratio with L1210 [3] is 12.5. Moreover, in data set [6], the Ki amounted to 0.19 µM. In the data set on L1210 [7], the Activity entry was “Toxic”.

Regarding `NCCCCN` [PUTRESCINE DIHYDROCHLORIDE], in the data set with L1210 [3], the Ratio turned out to be 0.011. Also, the Ki in data set [6] was determined as 208 µM.

On to `NCCCNCCCNCCCNC1=Nc2ccccc2CCC1`, for which the Ratio with L1210 [3] was 2.69. In data set [6], the Ki was 0.88 µM.

With `Cl.NCCCNCCCCNC1=NCCCCC1`, the values for the Drug uptake result in the data set on CHO, in the data set on L1210 [2] and in the data set with L1210 [5] were “Dose-dependent effect”, “Active” and “Dose-dependent effect”, respectively. Also, the Ratio with L1210 [3] came to 0.053. This molecule also came in with a Ki in [6] of 44.7 µM.

With `Cl.NCCCNCCCCNCCCNC1=Nc2ccc(Br)cc2CCC1`, the Ratio in the data set on L1210 [3] turned out to be 16.9. For the same molecule, affinity in data set [6] was put at a Ki of 0.14 µM. Also, the Activity result with L1210 [7] is “Toxic”.

In the case of `NCCCNC[C@@H](O)[C@@H](O)CNCCCNC1=Nc2ccccc2CCC1`, the Ratio in the data set with L1210 [3] worked out at 1.05. Besides, the Ki in data set [6] turned out to be 2.25 µM.

In the case of `NCCCCNCCCCNCCCCN` [HOMOSPERMINE], the Ratio with L1210 [3] came out at 3.25. Affinity in data set [6] was put at a Ki of 0.73 µM.

In the case of `NCCCCNCCCCNCCCCNC1=Nc2ccccc2CCC1`, in the data set on L1210 [3], the Ratio amounted to 11.9. In data set [6], this molecule came in with a Ki of 0.2 µM.

Take `NCCCNCCCCNCCCN`: the Ratio in the data set on L1210 [3] came to 1.77. This molecule also displayed a Ki in data set [6] of 1.34 µM.

As to `Cl.NCCCCNCCCNC1=NCCCCC1`, the Drug uptake entry in the data set on CHO is reported as “Dose-dependent effect”; in the data set on L1210 [2], “Active”; in the data set on L1210 [5], “Dose-dependent effect”. For the same molecule, the viability at 48 h, 100 µM in data set [1] is greater than 95%. Also, the Ratio with L1210 [12] was 4; with L1210 [3] it was 0.16. Moreover, the inhibition at 48 h, 10 µM in [4] amounted to 30%. The same molecule came in with a Ki in data set [6] of 14.6 µM.

Take `NCCCNCCCNCCCN` [NORSPERMINE]: the Ratio in the data set on L1210 [3] came out at 1.57. In data set [6], this molecule gave a Ki of 1.51 µM.

As to `NCCCCCCCCNC1=Nc2ccccc2CCC1`, the Ratio in the data set with L1210 [3] was 0.019. The molecule also returned a Ki in data set [6] of 126 µM.

With `Cl.NCCCCNCCCNC1=Nc2ccccc2CCC1`, the Drug uptake result with CHO and in the data set with L1210 [5] was “Dose-dependent effect” in each case. Further, the Ratio with L1210 [3] is 0.54. This molecule came in with a Ki in data set [6] of 4.4 µM.

With `Cl.NCCCNCCCCNCCCNC1=NCCCCC1`, the Drug uptake entry in the data set with CHO is given as “Dose-dependent effect”; in the data set on L1210 [2], “Active”; with L1210 [5] it was “Dose-dependent effect”. The Ratio in the data set with L1210 [3] amounted to 6.77. This molecule had a Ki in data set [6] of 0.35 µM.

As to `NCCCCCCCCN`, the Ratio with L1210 [3] was 0.098. The molecule also displayed a Ki in [6] of 24.1 µM.
